# Sampled rows, rich in hits. Any-hit rate of the full collection: about 2.3%.
# TRPC6 act: activates the mouse TRPC6 cation channel; 0.13% of 310,000 active; B-score at 10 µM; HEK293-TRPC6 membrane potential dye fluorescence; active compounds read high;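 active means B-score of the integrated fluorescence ratio above library mean plus 3 SD, and starting fluorescence ratio within library mean plus 5 SD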;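 further: higher score means more depolarization so channel activation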
# TRPC6 inhibitor: blocks the mouse TRPC6 cation channel. AID 2553. 1.1% of 310,000 active. HEK293-TRPC6, membrane potential dye, ACh-evoked depolarization; active compounds read low. B-score at 10 µM;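 active means B-score under library mean minus 3 SD, initial fluorescence not abnormally high, positive integrated signal ratio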;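 further: B-score derived from integrated fluorescence ratio over the kinetic read; more negative B-score means stronger inhibition of depolarization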
# TRPC4 potent: allosteric potentiators of mouse TRPC4 channel; Q9QUQ5; HEK293 TRPC4beta/mu-opioid, DAMGO EC20, Fluo-4 Ca2+ flux; active compounds read high; AID 2227; 0.42% of 310,000 active; B-score at 10 µM;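 active means B-score of calcium response area above 5 SD of library B-scores, with initial fluorescence ratio within 5 SD of library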;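 further: B-score of integrated fluorescence ratio over time as area under calcium response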
# Target sequence (Q9QUQ5 whole entry, looked up): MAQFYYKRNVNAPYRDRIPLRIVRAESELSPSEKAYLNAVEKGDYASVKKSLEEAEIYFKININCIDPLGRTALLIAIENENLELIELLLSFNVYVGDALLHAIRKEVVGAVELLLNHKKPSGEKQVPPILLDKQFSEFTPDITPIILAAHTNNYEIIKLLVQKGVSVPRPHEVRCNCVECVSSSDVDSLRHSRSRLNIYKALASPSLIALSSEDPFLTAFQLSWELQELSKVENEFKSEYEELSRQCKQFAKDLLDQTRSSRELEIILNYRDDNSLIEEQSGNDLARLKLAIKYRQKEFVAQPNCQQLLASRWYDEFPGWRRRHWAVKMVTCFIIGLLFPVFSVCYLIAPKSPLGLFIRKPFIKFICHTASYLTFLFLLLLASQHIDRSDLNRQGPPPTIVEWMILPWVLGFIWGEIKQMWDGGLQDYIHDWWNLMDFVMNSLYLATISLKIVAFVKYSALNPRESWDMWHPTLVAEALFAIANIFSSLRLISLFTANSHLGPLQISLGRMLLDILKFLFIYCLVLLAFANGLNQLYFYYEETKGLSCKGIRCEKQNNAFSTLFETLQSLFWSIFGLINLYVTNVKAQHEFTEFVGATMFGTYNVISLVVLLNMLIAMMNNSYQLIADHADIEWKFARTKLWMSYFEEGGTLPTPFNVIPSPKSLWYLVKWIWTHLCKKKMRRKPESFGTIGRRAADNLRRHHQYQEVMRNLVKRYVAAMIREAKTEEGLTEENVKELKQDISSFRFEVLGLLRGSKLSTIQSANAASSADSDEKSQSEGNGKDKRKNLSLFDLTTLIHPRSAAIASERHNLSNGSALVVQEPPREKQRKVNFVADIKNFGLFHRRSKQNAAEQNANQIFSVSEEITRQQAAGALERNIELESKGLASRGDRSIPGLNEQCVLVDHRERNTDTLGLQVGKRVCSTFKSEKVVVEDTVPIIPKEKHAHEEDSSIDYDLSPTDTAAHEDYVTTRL
# CR mimetic SO: caloric restriction mimetics inhibiting age-related superoxide in yeast. S. cerevisiae aged cells, superoxide DHE fluorescence; active compounds read low. superoxide response (% of plate mean), % at 10 µM. 0.18% of 330,000 active. AID 2690;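 active means superoxide response under a set limit, about three screen SD below normal, cut at about 65% in these data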;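 further: yeast aged for seven days with compound at 30 °C before DHE staining; 100% = average MFI of all compound-treated wells on the plate with controls excluded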
# TRPC4 agonist: activators of mouse TRPC4 channel. HEK293 TRPC4beta/mu-opioid, Fluo4 calcium fluorescence; active compounds read high. B-score at 10 µM. 0.49% of 310,000 active. AID 2237;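 active means B-score above 5 SD of library B-scores, and initial fluorescence ratio not above library mean plus 5 SD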;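 further: positive B-score marks a calcium rise read as TRPC4 activation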
#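 Incubation: 45 min room-temperature Fluo4 loading, 110 s read / System: HEK293 cells stably co-expressing mouse TRPC4beta and mu-opioid receptor / Signal: Fluo4 fluorescence, kinetic / Control set: buffer (low) and maximal DAMGO (high) / Measure: integrated baseline-normalised fluorescence ratio, converted to per-well B score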
# TRPC4 block: TRPC4 (mouse) channel inhibition; Q9QUQ5; HEK293 TRPC4beta/mu-opioid, DAMGO-evoked Fluo4 calcium flux; active compounds read low; B-score at 10 µM; 0.39% of 300,000 active; AID 2247;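 active means B-score over 3 SD under the library average, no early fluorescence shift, positive overall ratio signal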
#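 Signal: kinetic Fluo4 fluorescence imaging of calcium influx. Material: stable TRPC4beta/mu-opioid receptor HEK293 cells. Probe or stimulus: DAMGO in two steps, submaximal then maximal.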
# HEK293 TRPC6 ctr: checks TRPC6 modulator effects in parental HEK293 cells. membrane potential dye fluorescence. membrane potential signal change, % at 10 µM. 51% of 2,400 active. shares compounds with TRPC6 inhibitor;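 active means membrane potential signal moves up or down beyond 5 SD from buffer-only wells, on both duplicate plates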
# HEK293 MPD ctr 2: second check of TRPC6 modulator effects in parental HEK293 cells; shares compounds with TRPC6 inhibitor; membrane potential dye fluorescence; after compound, maximal acetylcholine stimulation; inhibition, % at 10 µM; 14% of 2,400 active; AID 488926;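 active means membrane potential signal drops by more than 5 SD from the mean control signal, in both duplicate plates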;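 further: plate controls were acetylcholine ECmax control wells for no effect and buffer only wells for full effect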
# TRPC4 ctr mod: tests whether TRPC6 modulators also affect mouse TRPC4; 69% of 2,400 active; HEK293 TRPC4/mu-opioid, membrane potential fluorescence; percent change from control (negative = decrease, positive = increase), % at 10 µM; shares compounds with TRPC6 inhibitor;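 active means membrane potential signal moved up or down beyond 5 SD of buffer control wells, in both duplicate plates, actives on both sides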;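 further: plate controls were assay buffer wells for no effect and DAMGO maximal-effect wells for full effect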
# TRPC4/MOR inh 2: second selectivity test of TRPC6 modulators against mouse TRPC4; AID 488928; 55% of 2,400 active; inhibition, % at 10 µM; shares compounds with TRPC6 inhibitor; HEK293 TRPC4/mu-opioid, membrane potential dye fluorescence; stimulated with maximal-effect DAMGO;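 active means drop in membrane potential signal beyond 5 SD of the control wells in both duplicate plates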;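 further: TRPC4 counter screen for TRPC6 hits run under conditions tuned for TRPC6 not TRPC4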
# TRPC6 block conf: confirmation of mouse TRPC6 inhibitors | AID 488960 | inhibition, % at 10 µM | shares compounds with TRPC6 inhibitor | HEK293-TRPC6, membrane potential dye, ACh-evoked depolarization | 43% of 3,300 active;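 active means fluorescence ratio falls more than 5 SD below the full-stimulation control mean, in both duplicate runs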;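 further: integrated fluorescence ratio of peak minus minimum over baseline after agonist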
# TRPC6 act conf: mouse TRPC6 activator confirmation; shares compounds with TRPC6 inhibitor; HEK293-TRPC6 membrane potential dye fluorescence, FDSS; activation, % at 10 µM; 11% of 2,800 active; AID 488961;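 active means ratio signal rise beyond 5 SD above unstimulated control wells' mean, seen in both duplicate runs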;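 further: plate controls were buffer EC0 wells for no effect and acetylcholine ECmax response for full effect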
# CR mimetic CP: confirmation of caloric restriction mimetics inhibiting yeast age-related superoxide; AID 434994; shares compounds with CR mimetic SO; 1% of 850 active; superoxide response (% of plate), % at 10 µM; S. cerevisiae aging, superoxide DHE fluorescence; active compounds read low;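 active means superoxide signal below 65% of the plate average of sample wells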;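 further: cells aged with compound for 7 days at 30 degrees C before staining; 100% equals mean DHE fluorescence of all compound wells on the plate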
# DHE fluor count: compound alters DHE oxidation or fluorescence in yeast; fluorescence response, % at 10 µM; 850 tested, under 10 active; S. cerevisiae BY4741, flow cytometry; active compounds read low; shares compounds with CR mimetic SO;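 active means fluorescence response below 15%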;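 further: percent of the mean fluorescence averaged over all compound wells on the plate; lower means stronger quenching of DHE signal or ROS scavenging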
# * hit, by the source's call; i = inactive; nt = no result given.
SMILES,TRPC6 act,TRPC6 inhibitor,TRPC4 potent,CR mimetic SO,TRPC4 agonist,TRPC4 block,CR mimetic CP,DHE fluor count,others
C[C@]12CCC3C(CC[C@H]4C[C@@H](O)CC[C@]34C)C1C[C@@H](Br)[C@H]2O (some centres not stated),nt,nt,nt,77.0,nt,nt,104.0,112.5,
CC(=O)C1CCC2C3CCC4CC(O)CCC4(C)C3CCC12C (configuration not stated),i,i,i,97.2,i,i,nt,nt,
C[C@]12CCC3C(CC[C@H]4C[C@@H](O)CC[C@]34C)C1CC[C@@H]2OC(=O)[C@H](N)CCCCN (some centres not stated),nt,nt,nt,81.8,nt,nt,72.8,98.3,
CC(C)(C)c1ccc(C(=O)C2CCCN(Cc3ccon3)C2)cc1 (configuration not stated),i,i,i,94.0,i,i,nt,nt,
N#CC[N+]1(CCCNP2(=O)C=C(c3ccccc3)OC(c3ccccc3)=C2)CCOCC1,i,i,i,106.3,i,i,nt,nt,
C[n+]1c(-c2ccccc2)cc(CCCCc2cc(-c3ccccc3)[n+](C)c(-c3ccccc3)c2)cc1-c1ccccc1,i,i,i,99.8,i,i,nt,nt,
COc1ccc(-n2c(O)c(C(C)=NCC3CCCO3)c(=O)[nH]c2=O)cc1 (configuration not stated),i,i,i,55.8*,i,i,107.1,126.2,
CNc1ccc2nc3ccccc3[n+](C)c2c1,i,-12.2*,i,61.9*,i,i,61.6*,110.3,HEK293 TRPC6 ctr=-84.0%*;HEK293 MPD ctr 2=161.5%*;TRPC4 ctr mod=-48.0%*;TRPC4/MOR inh 2=51.5%*;TRPC6 block conf=86.5%*;TRPC6 act conf=i
CC(=NCC1CCCO1)c1c(O)n(-c2ccccc2C)c(=O)[nH]c1=O (configuration not stated),i,i,i,112.1,i,i,nt,nt,
C[C@]12CCC3C(CC[C@H]4C[C@@H](O)CC[C@]34C)C1CCC2=O (some centres not stated),nt,nt,nt,62.7*,nt,nt,90.0,102.8,
CSCCC(NC(=O)CCC(=O)OC1CC[C@H]2[C@@H]3CC[C@H]4CC(=O)CC[C@]4(C)[C@H]3CC[C@]12C)C(=O)O (some centres not stated),i,i,i,97.3,i,i,83.5,105.2,
Cc1cc(=O)oc2cc(OCC(=O)N3CCN(Cc4ccc5c(c4)OCO5)CC3)ccc12,i,i,i,99.6,i,i,nt,nt,
NCCc1c(Cc2ccccc2)[nH]c2ccccc12,i,i,i,103.6,i,i,nt,nt,
O=C(COC(=O)c1cccc(O)c1)Nc1ccc(Cl)cc1C(=O)c1ccccc1,i,i,i,100.2,i,i,nt,nt,
C[C@]12CCC(=O)C[C@H]1CC[C@@H]1[C@@H]2CC[C@]2(C)[C@@H](O)CC[C@@H]12,nt,nt,nt,73.3,nt,nt,99.0,117.8,
CC(C)(C)c1ccc(C(=O)C2CCCN(C3CCC3)C2)cc1 (configuration not stated),i,i,i,64.7*,57*,i,121.3,118.7,
CC(=NCC1CCCO1)c1c(O)n(-c2ccc(Cl)cc2)c(=O)[nH]c1=O (configuration not stated),i,i,i,92.2,i,i,nt,nt,
CC12CCC3C(CCC4CC(=O)C(C(O)C(F)(F)F)CC43C)C1CCC2O (configuration not stated),nt,nt,nt,nt,nt,nt,101.2,115.5,
O=C(c1cc(C(=O)NCc2ccc(Cl)cc2)c(=O)n(Cc2ccc(Cl)cc2)c1)c1cc(F)ccc1O,i,i,i,107.8,i,i,nt,nt,
C[C@]12CCC3C(CC[C@@H]4[C@H]5O[C@H]5CC[C@]34C)C1CC[C@@H]2O (some centres not stated),nt,nt,nt,nt,nt,nt,77.7,92.6,
Cc1ccc[n+](CC(O)Cn2c3ccccc3c3ccccc32)c1 (configuration not stated),i,i,i,52.3*,i,i,92.0,90.7,
C[C@]12CCC3[C@@H](CC[C@@H]4C[C@H](O)CC[C@]34C)[C@@H]1CCC2=O (some centres not stated),nt,nt,nt,66.4,nt,nt,nt,nt,
Cc1ccc(S(=O)(=O)c2nc(-c3ccccc3Cl)oc2N(C)C2CCN(C)CC2)cc1,nt,nt,nt,99.9,nt,nt,nt,nt,
CCN(CC)CCOC(=O)C(O)(c1ccccc1)c1ccccc1,nt,nt,nt,94.0,nt,nt,nt,nt,
CCOc1ccc(C2SCC(=O)Nc3c2c(=O)[nH]n3C2CCCCCC2)cc1 (configuration not stated),i,i,i,61.6*,i,i,104.5,96.1,
C[C@]12CCC3C(CC[C@H]4C[C@@H](O)CC[C@]34C)C1[C@H]1CN=N[C@H]1[C@@H]2O (some centres not stated),nt,nt,nt,107.8,nt,nt,133.8,120.4,
CCc1ccc(NC2=NCCCS2)cc1,i,i,i,100.0,i,i,nt,nt,
C[C@]12CCC3C(C[C@@H](O)[C@H]4C[C@@H](O)CC[C@]34C)C1CC[C@@H]2O (some centres not stated),nt,nt,nt,103.9,nt,nt,95.5,95.0,
